Bioassay records (PubChem)
The list is not random: actives were taken first. Their share in the collection is about 4%.
CHOP inh: blocks CHOP induction under ER stress | AID 2732 | CHO-K1 CHOP-promoter luciferase, tunicamycin-induced, 15-18 h | actives 3.8% (n = 220,000) | inhibition, % at 10 µM;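 active means compounds that reduced the stress-induced luciferase reporter signal by more than about 70% of percent inhibition, limit read from the data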;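 further: 0% = tunicamycin plus vehicle and 100% = wells without tunicamycin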
S1P3 antagonist: S1P3 (human) receptor antagonism | actives 0.27% (n = 170,000) | inhibition, % at 4.98 µM | AID 485 | CHO S1P3 NFAT-BLA reporter, FRET fluorescence, antagonist mode | Q99500;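 active means inhibition above the plate cutoff, the mean inhibition of test wells on that plate plus 3 SD, cut at about 28% in these data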;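 further: cells challenged with S1P at its EC80 of 0.8 µM; blue over green emission ratio from cleaved BLA substrate after 4 h stimulation; 0% = S1P-stimulated wells and 100% = unstimulated DMSO-only wells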
Target sequence (Q99500 whole entry, looked up): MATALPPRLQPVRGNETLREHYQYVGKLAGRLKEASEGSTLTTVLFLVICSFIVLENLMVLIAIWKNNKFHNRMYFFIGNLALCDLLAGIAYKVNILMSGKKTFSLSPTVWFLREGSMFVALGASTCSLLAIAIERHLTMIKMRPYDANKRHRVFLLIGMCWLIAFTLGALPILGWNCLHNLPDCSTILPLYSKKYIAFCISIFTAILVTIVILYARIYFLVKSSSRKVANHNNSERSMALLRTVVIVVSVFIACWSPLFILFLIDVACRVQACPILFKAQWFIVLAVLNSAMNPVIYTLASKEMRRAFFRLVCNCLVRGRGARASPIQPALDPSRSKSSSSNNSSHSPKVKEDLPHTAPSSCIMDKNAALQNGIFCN
Mdm2 ligase inh: Mdm2 E3 ligase (human) inhibition | cell-based MDM2 ubiquitination luciferase reporter, 2 h; 0 = plate control, 100 = twice control, blank-subtracted | signal enhancement, % at 5 µM | actives 0.11% (n = 210,000);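 active means signal enhancement of 30% or more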;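 further: luminescence tracks abundance of the self-degrading MDM2-luciferase fusion protein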
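system = mammalian cells stably expressing self-ubiquitinating, self-degrading MDM2 E3–luciferase fusion | quantity = 2000 cells per well seeded | incubation = 4 h cell settling then 2 h compound exposure, 37 °C | signal = SteadyLite luminescence, 15 min reagent step | benchmarks = plate control and blank wells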
Hsp70 act: Hsp70 transcriptional activation, primary screen | actives 0.04% (n = 200,000) | AID 1203 | HeLa Hsp70 promoter luciferase reporter, luminescence; scaled: vehicle 0, proteasome-inhibitor control 100% | activation, % at 10 µM;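 active means activation above the mean across all tested compounds plus 3 SD, cutoff set per campaign, cut at about 5.5% in these data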;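 further: 100% = MG132 at 30 µM as the positive control and 0% = DMSO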
An asterisk follows results filed as active; · = not tested or not shown.

SMILES	CHOP inh	S1P3 antagonist	Mdm2 ligase inh	Hsp70 act
Fc1ccc(C2=NN(c3ccccc3)C(c3ccco3)C2)cc1 (configuration not stated)	68	-1	-5	0
COc1ccc(C(=O)Nc2cc3c(cc2OC)CCCC3)cc1Br	82*	·	-5	0
Cn1c(-c2ccc(C(C)(C)C)cc2)n[nH]c1=S	-11	12	-10	0
COC(=O)CC/C(O)=C1\C(=O)CC(C)(C)CC1=NCc1nc2ccccc2[nH]1	7	-3	-8	0
COc1ccc(Oc2ccc(/C=C/C(=O)c3ccc(O)cc3)cc2[N+](=O)[O-])cc1	86*	9	-10	0
Cc1ccccc1N=CC1=C(O)c2ccccc2C1=O	78*	-2	-90	0
CCOc1cc(-c2nc(-c3ccc(C)nc3OCC)no2)cc(OCC)c1OCC	4	1	0	0
CC1Cc2ccccc2N1C(=O)CSc1nnc(-c2ccccc2)c(-c2ccccc2)n1 (configuration not stated)	22	·	-22	0
CC(C(=O)O)N(C(=O)c1ccccc1)c1ccc(F)cc1 (configuration not stated)	-4	-3	-7	0
C=CC[n+]1c(-c2ccc(OCC)cc2)csc1NNC(=O)Nc1ccccc1	73*	·	·	0
Cn1c(C(=O)N2CCN(c3ccccc3F)CC2)cc2c(=O)n(C)c3ccccc3c21	·	-25	·	·
O=C(Nc1ccccc1N(C(=O)c1ccco1)S(=O)(=O)c1cccs1)c1ccco1	85*	·	-5	0
O=C(CCC1CCCN(C(=O)c2ccoc2)C1)NCc1ccccc1F (configuration not stated)	10	7	-2	0
CCN(CC)S(=O)(=O)c1cc(C(=O)OCC(=O)Nc2cccc(Br)c2)ccc1F	27	-10	6	-1
CCc1ccc(C(C)NC(=O)/C(C#N)=C\c2cn[nH]c2-c2ccccc2)cc1 (configuration not stated)	78*	·	16	0
CCCCCc1nc2c(C#N)c(-c3ccc(Cl)cc3)ccn2n1	92*	·	-2	0
CC(C)CCc1noc(CN(C)CCC2CCOCC2)n1	19	-7	-16	·
CNC(=S)Nc1cc(C(F)(F)F)ccc1Cl	-5	-8	-3	0
c1ccc(-c2nnc3ccc(N4CCCC4)nn23)cc1	-7	·	-5	0
O=C(/C=C/c1ccc(Cl)cc1)N(c1ccccn1)C1CCCCC1	70*	-5	-14	0
Cc1ccccc1OCC(O)CN(Cc1ccccc1O)C1CCCCC1 (configuration not stated)	88*	11	-12	0
COc1ccccc1NC(=O)Cn1ncc2c1-c1ccccc1OC2	16	·	-15	0
CC(=O)N1N=C(c2ccc(C)cc2)OC1c1ccc(Br)cc1 (configuration not stated)	93*	-4	7	0
Cc1ccccc1S(=O)(=O)c1c(C)cc(C)n(C(C)C)c1=O	39	·	-9	0
CC(=O)N/C(=N\OCc1ccccc1Cl)c1nonc1NC(C)=O	-5	-8	-7	0
SMILES	CHOP inh	S1P3 antagonist	Mdm2 ligase inh	Hsp70 act
CCOc1ccc(Nc2ncnc3c2cnn3Cc2ccccc2)cc1	26	·	-1	0
COc1ccc(-n2nc(C#N)c(Cl)cc2=O)cc1	101*	-2	6	0
Cc1cc(C)c(Cn2cnc(-c3ccc([N+](=O)[O-])cc3)c2)c(C)c1	76*	·	-7	0
O=C(COC(=O)CCC(=O)c1ccc(F)cc1)Nc1cccc(S(=O)(=O)N2CCCC2)c1	-6	-1	·	·
CC(C)CC(=O)Nc1ccc(F)c(Cl)c1	90*	21	-13	0
Cc1cccc(NC(=S)N/N=C/c2c[nH]c3ccccc23)c1	91*	-5	12	0
O=C(Nc1nc(-c2cc3ccccc3o2)cs1)c1ccc(S(=O)(=O)N2CCCC2)cc1	60	-10	-12	0
CC(=O)c1sc(NC(=O)c2ccc(F)cc2)nc1-c1ccccc1	75*	-3	-7	0
O=C(Nc1cccc([N+](=O)[O-])c1)c1cc2ccccc2cc1O	86*	-1	-23	·
O=C(CCc1ccc(O)cc1)N/N=C/c1coc2ccccc2c1=O	25	2	-16	·
Cc1c(Cc2ccccc2)c(=O)oc2c(C)c(OCC(=O)Nc3ccc(C#N)cc3)ccc12	21	-9	-13	0
Cc1nc(Nc2ccc(Cl)c(Cl)c2)sc1C(=O)Nc1ccccc1	96*	11	-3	0
COc1ccc(/C=C/C(=O)c2ccc(O)cc2)cc1COc1ccc(F)cc1	85*	·	-12	0
CCCCCCOC(=O)C(C#N)c1nc2ccccc2nc1N1CCOCC1 (configuration not stated)	94*	-25	-9	0
CC(=O)Nc1ccc(NC(=O)COC(=O)c2cnccn2)cc1	-1	-17	-7	0
C/C(=N\Nc1ccc([N+](=O)[O-])cc1)c1cccc(N)c1	55	·	-18	0
C=CCNC(=O)CN(c1ccc(F)c(Cl)c1)S(C)(=O)=O	79*	-35	-1	0
Cc1cc(C)c(OCC(=O)Nc2ccccc2N2CCOCC2)c(C)c1	79*	-24	-19	0
O=[N+]([O-])c1ccc(O)c(/C=N/Nc2ccc(Cl)nn2)c1	75*	·	-16	0
Cc1nn(-c2ccc(C(=O)Nc3nnc(C4CC4)s3)cc2)c(C)c1Cl	73*	9	-18	0
COC(=O)n1c(=S)oc2cc(Cl)ccc21	90*	-30	-23	0
CCOc1ccccc1N1CCN(C2=C(NS(=O)(=O)c3cccs3)C(=O)c3ccccc3C2=O)CC1	71*	·	-13	0
O=C(N/N=C/c1c(O)ccc2ccccc12)c1cccc(C(F)(F)F)c1	78*	9	-10	0
O=[N+]([O-])c1ccc(N/N=C/c2c[nH]c3ccccc23)cc1	57	·	-11	0
Cc1ccc(N2CCN(S(=O)(=O)c3ccc(F)c(C)c3)CC2)c(C)c1	61	11	-13	0
O=C(COc1ncnc2ccccc12)c1ccc(Cl)cc1	-11	-5	-2	0
O=C(CCC1CCCC1)N1CCN(C(=O)COc2ccccc2)CC1	75*	-23	-10	0
Cc1ccc(NC(=O)CSc2nnc(-c3cccs3)o2)cc1S(=O)(=O)N1CCCCC1	9	4	-1	0
COc1cc(CNCCc2ccc(S(N)(=O)=O)cc2)ccc1OCc1ccc(Cl)cc1	23	·	-18	0
